Consider seven compounds from ChEMBL document CHEMBL2176968, “Identification of less lipophilic riminophenazine derivatives for the treatment of drug-resistant tuberculosis” (J Med Chem, 2012).

For data set [1], the system named is Mycobacterium tuberculosis. Kind of data set: Antitubercular activity against multi-drug resistant Mycobacterium tuberculosis isolate 040 infected in BALB/c mouse assessed as reduction in lung bacterial load at 20 mg/kg, po qd administered 5 days per week during acute phase of infection measured after 20 days relative to untreated control. The class given is functional. An outline of the steps: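 Infection was by aerosol, depositing 50-100 bacilli per lung. Dosing began on day 10 and ran to day 30, 5 days per week, with compound in 0.5% CMC by gavage. Groups had 5-6 treated mice and 7-10 CMC-treated controls. The day after the last dose, lung homogenates were plated on supplemented 7H11 agar in duplicate for 2-3 weeks at 37°C. Results are log10 CFU per lung; means were compared by Student's t test.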

For the next data set, the system named is Mus musculus. Kind of data set: Toxicity in BALB/c mouse infected with multi-drug resistant Mycobacterium tuberculosis isolate 040 assessed as skin discoloration at 20 mg/kg, po qd administered 5 days per week during acute phase of infection measured after 20 days. In kind it is organism-based. Also noted: dose 20 mg/kg, route oral. The conditions noted are these: in vivo, 480 h. An outline of the steps:
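Mice were infected by aerosol and then dosed by gavage at 20 mg/kg in 0.5% CMC, 5 days per week, from day 10 to day 30. During treatment, discoloration of ears, internal organs and fat tissue was scored visually and ranked by color intensity.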

For `COC1CCC(/N=c2\cc3n(-c4ccc(Cl)cc4)c4ccccc4nc-3cc2Nc2ccc(C)nc2)CC1` (centres undefined), the log10cfu in data set [1] is on record as 3.25. Besides, the Activity entry in the data set on Mus musculus is listed as “Non-toxic”.

As to `COc1ncccc1Nc1cc2nc3ccccc3n(-c3ccc(F)cc3)c-2c/c1=N\C(C)C`, the log10cfu in data set [1] was determined as 3.91. Also, in the data set with Mus musculus, the Activity entry was “Toxic”.

As to `CC(C)/N=c1\cc2n(-c3ccc(Cl)cc3)c3ccccc3nc-2cc1Nc1ccc(Cl)cc1` [CLOFAZIMINE], in data set [1], the log10cfu worked out at 3.54. The Activity entry in the data set on Mus musculus is given as “Toxic”.

As for `COc1ncccc1Nc1cc2nc3ccccc3n(-c3ccc(F)cc3)c-2c/c1=N\C1CCC(OC)CC1` (centres undefined), the log10cfu in data set [1] worked out at 4.35. In addition, the Activity entry in the data set with Mus musculus was “Toxic”.

Turning to `COc1ncccc1Nc1cc2nc3ccccc3n(-c3ccc(Cl)cc3)c-2c/c1=N\C1CCC(OC)CC1` (centres undefined), in data set [1], the log10cfu is reported as 4.04. The Activity entry with Mus musculus is “Non-toxic”.

Turning to `COc1ncccc1Nc1cc2nc3ccccc3n(-c3ccc(OC(F)(F)F)cc3)c-2c/c1=N\C1CCC(OC)CC1` (centres undefined), the log10cfu in data set [1] was 4.67. In addition, the Activity result with Mus musculus is reported as “Non-toxic”.

On to `COc1ncccc1Nc1cc2nc3ccccc3n(-c3ccc(Cl)cc3)c-2c/c1=N\C1CCOCC1`, for which the log10cfu in data set [1] stood at 4.81. Moreover, in the data set on Mus musculus, the Activity entry was “Non-toxic”.
